Assay results collected from several papers.
PKN1: Serine/threonine-protein kinase N1 (PKN1, Homo sapiens, UniProt Q16512)
PIK3C2G: Phosphatidylinositol 3-kinase C2 domain-containing subunit gamma (PIK3C2G, Homo sapiens, UniProt O75747)

For `COc1ccc2c(c[n+](C)c3c4cc5c(cc4ccc23)OCO5)c1OC`, the activity vs control was 86% (PKN1; enzyme activity; inhibitor; 1 µM).
The remaining binding of `Cc1nn(C)cc1-c1nc2c(N3CCN(Cc4ccc(Cl)cc4)CC3)c(Cl)cnc2[nH]1` is reported as 100% (Cyclin-dependent kinase 18 (CDK18, Homo sapiens, UniProt Q07002); binding; competition with immobilised ligand; 1 µM).
For `COc1ncccc1-c1cnn2ccc(N3CCN(C(=O)OC(C)C)CC3)nc12`, the remaining binding was 94% (PIK3C2G; binding; competition with immobilised ligand; 1 µM).
`Nc1ncc(-c2nc(N3CCOCC3)nc(N3CCOCC3)n2)c(C(F)F)n1` has a remaining binding of 0.75% (PIK3C2G; binding; competition with immobilised ligand; 10 µM).
The activity vs control of `COc1ccc2c(c1)/C(=C/c1cnc[nH]1)C(=O)N2` is reported as 55% (PKN1; enzyme activity; inhibitor; 1 µM).
`CN1CC[C@]2(C)c3cc(OC(=O)Nc4ccccc4)ccc3N(C)[C@H]12` has an inhibition of 0% (Muscarinic acetylcholine receptor M4 (CHRM4, Homo sapiens, UniProt P08173); ligand displacement; radioligand; 10 µM).
For `CCOC(=O)c1ccc(OC(=O)CCCCCNC(=N)N)cc1`, the inhibition was 13% (Matrix metalloproteinase-9 (MMP9, Homo sapiens, UniProt P14780, Q279R); enzyme activity; inhibitor; 10 µM).
The activity vs control of `N#C/C(=C\c1ccc(O)c(O)c1)C(N)=S` is reported as 69% (PKN1; enzyme activity; inhibitor; 1 µM).
With `CN(C)C(=O)COC(=O)Cc1ccc(OC(=O)c2ccc(NC(=N)N)cc2)cc1` the inhibition was 1% (Cathepsin L2 (CTSV, Homo sapiens, UniProt O60911); enzyme activity; inhibitor; 10 µM).
With `CN1CCC(C(c2ccccc2)c2ccccc2)CC1` the koff was 0.133 s⁻¹ (Histamine H1 receptor (HRH1, Homo sapiens, UniProt P35367); binding).
